Reference: ChEMBL document CHEMBL1132930, “Characterization of the binding site of the histamine H(3) receptor. 2. Synthesis, in vitro pharmacology, and QSAR of a series of monosubstituted benzyl analogues of thioperamide” (J Med Chem, 2000)

What follows are compounds tested against Histamine H3 receptor (Cavia porcellus, UniProt Q9JI35) (assay: In vitro histamine H3 receptor antagonist activity was determined on guinea pig jejunum). Details: read-out: pA2 (converted).
Type: functional, tissue-based
Procedure, shortened: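 Guinea pig jejunum preparations, electrically stimulated to give contractile responses (acetylcholine release). H3 agonists inhibit these responses in a concentration-dependent way. Antagonist pA2 derived from that agonist inhibition, per a previously described method.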

Sequence of Histamine H3 receptor (Q9JI35 whole entry): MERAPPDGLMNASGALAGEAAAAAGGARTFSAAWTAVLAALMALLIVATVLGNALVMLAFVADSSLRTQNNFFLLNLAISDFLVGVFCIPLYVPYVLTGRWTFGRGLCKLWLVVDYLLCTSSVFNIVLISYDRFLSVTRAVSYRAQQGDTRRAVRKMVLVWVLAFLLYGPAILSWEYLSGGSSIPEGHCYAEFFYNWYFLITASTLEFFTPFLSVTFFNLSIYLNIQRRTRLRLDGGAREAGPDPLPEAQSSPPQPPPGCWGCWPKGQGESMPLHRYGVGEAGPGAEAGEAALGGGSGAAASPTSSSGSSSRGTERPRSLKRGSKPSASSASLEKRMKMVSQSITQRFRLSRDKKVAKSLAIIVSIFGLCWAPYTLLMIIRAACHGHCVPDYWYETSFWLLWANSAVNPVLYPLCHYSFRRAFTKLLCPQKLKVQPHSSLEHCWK

**Q.** With `S=C(NCc1ccccc1Br)N1CCC(c2c[nH]cn2)CC1` as the compound, how does the Kb read?
**A.** 14.5 nM

**Q.** `Fc1cccc(C/N=C(\S)N2CCC(c3c[nH]cn3)CC2)c1` was tested. Which Kb did it give?
**A.** 363 nM

**Q.** `S=C(NCc1cccc(I)c1)N1CCC(c2c[nH]cn2)CC1` was tested. Which Kb did it give?
**A.** 15.8 nM

**Q.** With `S=C(NCc1ccc(Cl)cc1)N1CCC(c2c[nH]cn2)CC1` as the compound, how does the Kb read?
**A.** 61.7 nM

**Q.** Which Kb does the source give for `CC(C)(C)c1ccccc1C/N=C(\S)N1CCC(c2c[nH]cn2)CC1` here?
**A.** 28.8 nM

**Q.** How did the Kb turn out when `S=C(NCc1ccccc1Cl)N1CCC(c2cnc[nH]2)CC1` was run?
**A.** 6.17 nM

**Q.** `S=C(NCc1ccccc1)N1CCC(c2c[nH]cn2)CC1` was tested. Which Kb did it give?
**A.** 47.9 nM

**Q.** How did the Kb turn out when `S=C(NCc1ccc(I)cc1)N1CCC(c2c[nH]cn2)CC1` was run?
**A.** 166 nM

**Q.** For `S=C(NCc1cccc(Br)c1)N1CCC(c2c[nH]cn2)CC1`, which Kb is on record?
**A.** 33.9 nM

**Q.** How did the Kb turn out when `Cc1ccccc1C/N=C(\S)N1CCC(c2c[nH]cn2)CC1` was run?
**A.** 95.5 nM

**Q.** With `S=C(NCc1cccc(Cl)c1)N1CCC(c2c[nH]cn2)CC1` as the compound, how does the Kb read?
**A.** 38.9 nM

**Q.** `S=C(NCc1ccc(Br)cc1)N1CCC(c2c[nH]cn2)CC1` was tested. Which Kb did it give?
**A.** 339 nM

**Q.** Which Kb does the source give for `Fc1ccc(C/N=C(\S)N2CCC(c3c[nH]cn3)CC2)cc1` here?
**A.** 562 nM

**Q.** Which Kb does the source give for `Fc1ccccc1C/N=C(\S)N1CCC(c2c[nH]cn2)CC1` here?
**A.** 912 nM

**Q.** Which Kb does the source give for `S=C(NCc1ccccc1I)N1CCC(c2c[nH]cn2)CC1` here?
**A.** 7.41 nM

What follows are compounds tested against Histamine H3 receptor (Cavia porcellus) (UniProt Q9JI35). Details: Jejunum.
Sequence of Histamine H3 receptor (Cavia porcellus) (Q9JI35 whole entry): as above

**Q.** For `C[C@@H](N)Cc1c[nH]cn1`, which pD2 is on record?
**A.** 7.8
